Experimental data taken from ChEMBL document CHEMBL1147762, “A new chemical tool for exploring the physiological function of the PDE2 isozyme” (Bioorg Med Chem Lett, 2006).
pIC50: −log10 of the molar value.

Experiments:
[1] = biological target: Type-2 angiotensin II receptor (Homo sapiens) (UniProt P50052); test: Percentage binding to angiotensin II type 2 receptor at 10 uM
[2] = biological target: AMP-activated protein kinase, AMPK (Homo sapiens) (UniProt P54646+O43741+P54619+Q9UGJ0+Q9Y478+Q13131+Q9UGI9); test: Inhibition of AMPK at 10 uM; assay type: protein-complex assay
[3] = biological target: B2 bradykinin receptor (Homo sapiens) (UniProt P30411); test: Percentage binding to bradykinin B2 at 10 uM
[4] = biological target: Thyroid hormone receptor (Homo sapiens) (UniProt P10827+P10828); test: Percentage binding to thyroid hormone receptor at 10 uM; assay type: protein-complex assay
[5] = biological target: Tyrosine-protein kinase CSK (Homo sapiens) (UniProt P41240); test: Inhibition of CSK at 10 uM
[6] = biological target: Adrenergic receptor alpha-2 (Homo sapiens) (UniProt P08913+P18825+P18089); test: Percentage binding to adrenergic alpha-2 receptor at 10 uM; assay type: protein assay
[7] = biological target: Casein kinase I (Homo sapiens) (UniProt Q9HCP0+P78368+P48730+P49674+P48729); test: Inhibition of CK1 at 10 uM; assay type: protein assay
[8] = biological target: Rho-associated protein kinase 2 (Homo sapiens) (UniProt O75116); test: Inhibition of ROCK2 at 10 uM
Rho-associated protein kinase 2 (Homo sapiens), sequence (O75116 whole entry, looked up): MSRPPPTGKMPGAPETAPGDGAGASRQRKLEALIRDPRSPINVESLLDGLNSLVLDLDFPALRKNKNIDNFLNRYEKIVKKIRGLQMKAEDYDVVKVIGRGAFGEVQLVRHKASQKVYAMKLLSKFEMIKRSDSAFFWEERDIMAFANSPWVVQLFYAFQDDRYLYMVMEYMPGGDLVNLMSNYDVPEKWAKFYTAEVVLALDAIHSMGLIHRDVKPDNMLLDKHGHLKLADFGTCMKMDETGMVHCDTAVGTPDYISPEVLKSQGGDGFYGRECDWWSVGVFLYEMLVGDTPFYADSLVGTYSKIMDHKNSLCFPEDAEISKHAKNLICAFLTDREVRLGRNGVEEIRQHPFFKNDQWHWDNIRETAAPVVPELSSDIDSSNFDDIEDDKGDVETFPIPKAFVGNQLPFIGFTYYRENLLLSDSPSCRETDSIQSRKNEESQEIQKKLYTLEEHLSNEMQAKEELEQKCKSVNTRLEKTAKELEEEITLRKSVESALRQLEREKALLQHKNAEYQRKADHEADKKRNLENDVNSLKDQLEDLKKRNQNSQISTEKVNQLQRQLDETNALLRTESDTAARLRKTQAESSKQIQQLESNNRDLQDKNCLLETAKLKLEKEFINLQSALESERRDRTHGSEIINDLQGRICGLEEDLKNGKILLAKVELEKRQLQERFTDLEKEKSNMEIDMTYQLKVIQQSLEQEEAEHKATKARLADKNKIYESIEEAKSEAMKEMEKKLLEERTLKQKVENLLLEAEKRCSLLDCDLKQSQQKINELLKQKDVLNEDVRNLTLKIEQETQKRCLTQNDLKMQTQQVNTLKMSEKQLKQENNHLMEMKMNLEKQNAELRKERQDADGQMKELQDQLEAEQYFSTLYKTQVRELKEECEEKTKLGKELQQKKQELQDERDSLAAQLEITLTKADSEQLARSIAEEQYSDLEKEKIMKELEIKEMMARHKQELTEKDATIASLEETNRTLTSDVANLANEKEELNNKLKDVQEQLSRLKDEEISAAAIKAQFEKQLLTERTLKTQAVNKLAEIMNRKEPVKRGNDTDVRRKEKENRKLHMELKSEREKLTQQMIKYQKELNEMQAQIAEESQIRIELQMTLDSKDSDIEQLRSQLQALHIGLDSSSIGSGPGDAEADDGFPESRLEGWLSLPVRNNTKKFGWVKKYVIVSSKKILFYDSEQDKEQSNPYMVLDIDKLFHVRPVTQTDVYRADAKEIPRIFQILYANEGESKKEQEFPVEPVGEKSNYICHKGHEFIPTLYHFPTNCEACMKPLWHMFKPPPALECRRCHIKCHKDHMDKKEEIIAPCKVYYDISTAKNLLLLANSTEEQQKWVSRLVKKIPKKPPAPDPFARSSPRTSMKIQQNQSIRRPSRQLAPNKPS

[9] = biological target: Mitogen-activated protein kinase 12 (Homo sapiens) (UniProt P53778); test: Inhibition of SAPK3 at 10 uM
Mitogen-activated protein kinase 12 (Homo sapiens), sequence (P53778 whole entry): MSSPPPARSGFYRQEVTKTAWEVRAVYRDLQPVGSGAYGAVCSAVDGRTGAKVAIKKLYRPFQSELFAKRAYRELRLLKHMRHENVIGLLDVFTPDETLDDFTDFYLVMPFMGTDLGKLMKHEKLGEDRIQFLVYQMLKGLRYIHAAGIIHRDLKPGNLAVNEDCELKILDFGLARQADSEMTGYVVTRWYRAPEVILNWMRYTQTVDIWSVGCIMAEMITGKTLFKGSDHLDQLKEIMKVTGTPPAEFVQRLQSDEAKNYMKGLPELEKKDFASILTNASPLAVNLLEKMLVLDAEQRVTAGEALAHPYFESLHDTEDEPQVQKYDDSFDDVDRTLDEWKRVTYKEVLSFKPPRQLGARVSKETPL

[10] = biological target: Mitogen-activated protein kinase 14 (Homo sapiens) (UniProt Q16539); test: Inhibition of SAPK2a at 10 uM
[11] = Clearance in rat; assay type: ADME, organism-based; conditions: Sprague-Dawley, in vivo
Outline: (§1)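 Sprague–Dawley rats were dosed intravenously at 1 mg/kg in EtOH:PEG 400:H2O (1:4:5) and orally at 30 mg/kg in 0.5% methylcellulose.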

[12] = biological target: MAP kinase-activated protein kinase 5 (Homo sapiens) (UniProt Q8IW41); test: Inhibition of PRAK at 10 uM
[13] = biological target: High affinity cAMP-specific and IBMX-insensitive 3',5'-cyclic phosphodiesterase 8A (Homo sapiens, UniProt O60658); test: Inhibitory activity against PDE8A by scintillation proximity assay
High affinity cAMP-specific and IBMX-insensitive 3',5'-cyclic phosphodiesterase 8A, sequence (O60658 whole entry): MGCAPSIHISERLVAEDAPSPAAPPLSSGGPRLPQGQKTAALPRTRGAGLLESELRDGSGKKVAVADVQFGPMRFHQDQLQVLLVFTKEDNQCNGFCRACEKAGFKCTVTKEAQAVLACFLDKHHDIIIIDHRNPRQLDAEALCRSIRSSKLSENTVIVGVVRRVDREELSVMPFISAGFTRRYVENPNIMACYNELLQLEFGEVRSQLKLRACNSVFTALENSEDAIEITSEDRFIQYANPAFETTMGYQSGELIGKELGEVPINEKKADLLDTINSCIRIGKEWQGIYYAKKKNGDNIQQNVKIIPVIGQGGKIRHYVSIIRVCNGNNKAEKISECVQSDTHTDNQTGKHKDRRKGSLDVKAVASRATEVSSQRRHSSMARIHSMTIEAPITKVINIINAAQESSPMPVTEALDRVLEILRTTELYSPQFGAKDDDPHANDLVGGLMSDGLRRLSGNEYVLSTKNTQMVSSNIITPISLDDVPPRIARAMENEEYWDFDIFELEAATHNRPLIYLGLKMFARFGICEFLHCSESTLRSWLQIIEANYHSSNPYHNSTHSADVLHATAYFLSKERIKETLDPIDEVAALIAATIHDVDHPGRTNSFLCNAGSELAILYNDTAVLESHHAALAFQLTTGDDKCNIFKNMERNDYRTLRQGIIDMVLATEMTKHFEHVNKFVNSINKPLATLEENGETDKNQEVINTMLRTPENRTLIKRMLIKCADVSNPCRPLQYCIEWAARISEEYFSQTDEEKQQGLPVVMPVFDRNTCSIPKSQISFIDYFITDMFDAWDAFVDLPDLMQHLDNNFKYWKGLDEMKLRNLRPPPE
Outline: (§2)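 Scintillation proximity assay for phosphodiesterase inhibition. Enzyme is used at a concentration within the linear range, and its KM was measured. Final substrate concentration is 1 µM, below one-third of KM, so IC50 approximates Ki. Results are means of n experiments with standard deviation.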

[14] = biological target: Delta-type opioid receptor (Homo sapiens) (UniProt P41143); test: Percentage binding to opioid delta at 10 uM
Delta-type opioid receptor (Homo sapiens), sequence (P41143 whole entry): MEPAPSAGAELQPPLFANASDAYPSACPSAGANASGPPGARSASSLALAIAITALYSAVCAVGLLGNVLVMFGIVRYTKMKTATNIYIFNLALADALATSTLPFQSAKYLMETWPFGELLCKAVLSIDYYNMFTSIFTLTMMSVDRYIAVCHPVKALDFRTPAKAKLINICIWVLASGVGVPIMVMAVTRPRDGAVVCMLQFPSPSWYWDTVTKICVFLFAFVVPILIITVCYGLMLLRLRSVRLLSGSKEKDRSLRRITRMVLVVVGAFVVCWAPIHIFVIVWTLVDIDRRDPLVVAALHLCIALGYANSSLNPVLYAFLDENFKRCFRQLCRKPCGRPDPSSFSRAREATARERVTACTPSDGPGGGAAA

[15] = biological target: Polyunsaturated fatty acid 5-lipoxygenase (Homo sapiens) (UniProt P09917); test: Inhibition of 5LOX at 10 uM
[16] = biological target: Sodium-dependent dopamine transporter (Homo sapiens) (UniProt Q01959); test: Activity against dopamine uptake at 10 uM
[17] = biological target: Mitogen-activated protein kinase 1 (Homo sapiens) (UniProt P28482); test: Inhibition of MAPK2 at 10 uM
Mitogen-activated protein kinase 1 (Homo sapiens), sequence (P28482 whole entry): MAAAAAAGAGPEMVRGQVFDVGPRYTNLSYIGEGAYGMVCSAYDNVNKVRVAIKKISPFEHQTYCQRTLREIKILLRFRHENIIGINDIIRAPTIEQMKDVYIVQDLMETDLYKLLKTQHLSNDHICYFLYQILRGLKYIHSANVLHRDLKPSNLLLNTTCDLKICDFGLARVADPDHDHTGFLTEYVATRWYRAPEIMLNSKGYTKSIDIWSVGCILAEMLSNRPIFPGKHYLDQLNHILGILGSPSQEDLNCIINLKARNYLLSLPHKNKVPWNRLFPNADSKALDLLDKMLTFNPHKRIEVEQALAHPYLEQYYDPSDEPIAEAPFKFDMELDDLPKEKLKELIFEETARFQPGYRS

[18] = Half life in rat; assay type: ADME, organism-based; conditions: Sprague-Dawley, in vivo; outline: as §1
[19] = biological target: Muscarinic acetylcholine receptor M1 (Homo sapiens) (UniProt P11229); test: Percentage binding to muscarinic M1 at 10 uM
[20] = biological target: Mitogen-activated protein kinase 8 (Homo sapiens) (UniProt P45983); test: Inhibition of JNK1a1 at 10 uM
[21] = biological target: Ribosomal protein S6 kinase alpha-5 (Homo sapiens) (UniProt O75582); test: Inhibition of MSK1 at 10 uM
[22] = biological target: Serine/threonine-protein kinase Nek6 (Homo sapiens) (UniProt Q9HC98); test: Inhibition of NEK6 at 10 uM
[23] = biological target: Glycogen synthase kinase-3 beta (Homo sapiens) (UniProt P49841); test: Inhibition of GSK3-beta at 10 uM
[24] = biological target: Acetylcholine receptor; alpha1/beta1/delta/gamma (Homo sapiens) (UniProt P02708+P07510+P11230+Q07001); test: Percentage binding to muscle NACHR at 10 uM; assay type: tissue-based; conditions: Muscle tissue
[25] = biological target: Glucocorticoid receptor (Homo sapiens) (UniProt P04150); test: Percentage binding to glucocorticord receptor at 10 uM
Glucocorticoid receptor (Homo sapiens), sequence (P04150 whole entry): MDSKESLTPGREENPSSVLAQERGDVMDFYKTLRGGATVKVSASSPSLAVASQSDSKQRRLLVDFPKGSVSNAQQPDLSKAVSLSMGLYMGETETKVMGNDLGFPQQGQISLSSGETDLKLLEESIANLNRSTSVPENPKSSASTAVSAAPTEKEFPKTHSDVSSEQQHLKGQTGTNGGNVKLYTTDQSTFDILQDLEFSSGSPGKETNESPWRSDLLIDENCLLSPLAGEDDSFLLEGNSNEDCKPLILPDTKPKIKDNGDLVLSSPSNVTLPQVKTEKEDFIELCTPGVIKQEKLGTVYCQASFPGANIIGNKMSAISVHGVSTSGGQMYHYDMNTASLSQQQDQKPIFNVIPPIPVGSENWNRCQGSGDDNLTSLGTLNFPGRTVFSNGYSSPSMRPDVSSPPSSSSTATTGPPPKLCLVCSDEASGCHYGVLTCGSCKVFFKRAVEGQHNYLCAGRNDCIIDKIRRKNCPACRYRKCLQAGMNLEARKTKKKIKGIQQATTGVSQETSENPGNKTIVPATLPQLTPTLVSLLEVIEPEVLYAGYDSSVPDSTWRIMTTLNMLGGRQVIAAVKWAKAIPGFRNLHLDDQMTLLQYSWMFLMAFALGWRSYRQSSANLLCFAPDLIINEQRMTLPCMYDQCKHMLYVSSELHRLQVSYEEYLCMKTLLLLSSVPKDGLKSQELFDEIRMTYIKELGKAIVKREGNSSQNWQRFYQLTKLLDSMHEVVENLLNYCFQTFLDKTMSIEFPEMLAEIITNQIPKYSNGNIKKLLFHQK

[26] = biological target: Muscarinic acetylcholine receptor M2 (Homo sapiens) (UniProt P08172); test: Percentage binding to muscarinic M2 at 10 uM
[27] = biological target: Adenosine receptor A3 (Homo sapiens) (UniProt P0DMS8); test: Percentage binding to adenosine A3 receptor at 10 uM
[28] = Apical Caco-2 cell membrane permeability; assay type: ADME, cell-based; conditions: human
[29] = biological target: Glutamate [NMDA] receptor (Homo sapiens) (UniProt Q05586+Q12879+Q13224+O15399+O60391+Q14957+Q8TCU5); test: Percentage binding to NMDA at 10 uM; assay type: protein-complex assay
[30] = biological target: Cyclin-dependent kinase 2 (Homo sapiens) (UniProt P24941); test: Inhibition of CDK2 at 10 uM
[31] = biological target: Serine/threonine-protein kinase Sgk1 (Homo sapiens) (UniProt O00141); test: Inhibition of SGK at 10 uM
Serine/threonine-protein kinase Sgk1 (Homo sapiens), sequence (O00141 whole entry): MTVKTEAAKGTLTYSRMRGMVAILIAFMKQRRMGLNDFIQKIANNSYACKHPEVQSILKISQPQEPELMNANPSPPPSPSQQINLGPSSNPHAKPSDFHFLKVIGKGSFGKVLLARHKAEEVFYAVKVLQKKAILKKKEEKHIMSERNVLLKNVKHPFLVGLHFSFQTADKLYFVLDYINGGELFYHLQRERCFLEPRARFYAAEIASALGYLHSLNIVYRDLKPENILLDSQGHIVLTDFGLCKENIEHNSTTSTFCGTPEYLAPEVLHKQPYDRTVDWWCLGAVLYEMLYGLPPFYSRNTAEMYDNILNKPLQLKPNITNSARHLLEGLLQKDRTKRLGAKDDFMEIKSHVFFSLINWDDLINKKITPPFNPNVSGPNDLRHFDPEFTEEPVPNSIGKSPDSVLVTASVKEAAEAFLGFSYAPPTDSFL

[32] = biological target: Substance-P receptor (Homo sapiens) (UniProt P25103); test: Percentage binding to neurokinin K1 at 10 uM
[33] = biological target: 5-hydroxytryptamine receptor 2C (Homo sapiens) (UniProt P28335); test: Percentage binding to serotonin 5HT2C at 10 uM
5-hydroxytryptamine receptor 2C (Homo sapiens), sequence (P28335 whole entry): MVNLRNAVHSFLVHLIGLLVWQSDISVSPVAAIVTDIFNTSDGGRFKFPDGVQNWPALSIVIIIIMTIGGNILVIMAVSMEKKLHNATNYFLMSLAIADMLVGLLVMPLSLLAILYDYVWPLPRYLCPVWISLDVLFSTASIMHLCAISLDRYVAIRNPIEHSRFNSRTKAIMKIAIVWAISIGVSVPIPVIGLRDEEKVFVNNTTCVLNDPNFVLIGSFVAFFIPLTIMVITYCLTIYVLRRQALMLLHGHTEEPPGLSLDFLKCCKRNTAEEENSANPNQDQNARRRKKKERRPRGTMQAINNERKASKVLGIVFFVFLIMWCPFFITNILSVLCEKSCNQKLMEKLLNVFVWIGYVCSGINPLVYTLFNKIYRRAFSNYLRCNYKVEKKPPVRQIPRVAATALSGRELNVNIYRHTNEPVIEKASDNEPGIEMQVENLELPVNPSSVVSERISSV

[34] = biological target: Serotonin 3 (5-HT3) receptor (Homo sapiens) (UniProt P46098+A5X5Y0+O95264+Q70Z44+Q8WXA8); test: Percentage binding to serotonin 5HT3 at 10 uM; assay type: protein-complex assay
[35] = Volume of distribution in rat; assay type: ADME, organism-based; conditions: Sprague-Dawley, in vivo, read-out: Vdss
[36] = biological target: Cyclooxygenase (Homo sapiens) (UniProt P35354+P23219); test: Inhibition of COX at 10 uM; assay type: protein assay
[37] = Apical cell permeability in parental MDCK cells
[38] = biological target: 5-hydroxytryptamine receptor 1A (Homo sapiens) (UniProt P08908); test: Percentage binding to serotonin 5HT1A at 10 uM
[39] = biological target: cGMP-specific 3',5'-cyclic phosphodiesterase (Homo sapiens, UniProt O76074); test: Inhibitory activity against PDE5 by scintillation proximity assay; outline: as §2
[40] = biological target: High affinity cGMP-specific 3',5'-cyclic phosphodiesterase 9A (Homo sapiens, UniProt O76083); test: Inhibitory activity against PDE9 by scintillation proximity assay; outline: as §2
[41] = Half life in rat liver microsome; assay type: ADME; conditions: liver microsomes
[42] = biological target: Casein kinase II (Homo sapiens) (UniProt P67870+P68400+P19784); test: Inhibition of CK2 at 10 uM; assay type: protein-complex assay
[43] = biological target: Beta-2 adrenergic receptor (Homo sapiens) (UniProt P07550); test: Percentage binding to adrenergic beta-2 receptor at 10 uM
[44] = Basolateral Caco-2 cell membrane permeability; assay type: ADME, cell-based; conditions: human
[45] = biological target: 3',5'-cyclic-AMP phosphodiesterase 4D (Homo sapiens, UniProt Q08499); test: Inhibitory activity against PDE4D by scintillation proximity assay; outline: as §2

Q: Which Activity [1] does the source give for `CN1C(=O)C(C(=O)Nc2nncs2)c2cc3occc3cc21` (stereo not given) here?
A: The Activity was 4%.

Q: And the inhibition [2]?
A: The inhibition was 8%.

Q: And the Activity [3]?
A: Its Activity is 5%.

Q: What about the Activity [4] of the same compound?
A: Its Activity is 0%.

Q: And the inhibition [5]?
A: The inhibition was 5%.

Q: What about the Activity [6] of the same compound?
A: Its Activity is 16%.

Q: What about the inhibition [7] of the same compound?
A: The inhibition was 10%.

Q: And the inhibition [8]?
A: The inhibition was 20%.

Q: What about the inhibition [9] of the same compound?
A: Its inhibition is 7%.

Q: What about the inhibition [10] of the same compound?
A: Its inhibition is 0%.

Q: What about the clearance [11] of the same compound?
A: Its clearance is 8.8 mL/min/kg.

Q: And the inhibition [12]?
A: Its inhibition is 28%.

Q: What about the pIC50 [13] of the same compound?
A: Its pIC50 is < 4.80.

Q: And the Activity [14]?
A: The Activity was 3%.

Q: And the inhibition [15]?
A: The inhibition was 35%.

Q: What about the Activity [16] of the same compound?
A: Its Activity is 11%.

Q: And the inhibition [17]?
A: The inhibition was 12%.

Q: And the half-life [18]?
A: Its half-life is 96 min.

Q: What about the Activity [19] of the same compound?
A: The Activity was 9%.

Q: What about the inhibition [20] of the same compound?
A: The inhibition was 0%.

Q: And the inhibition [21]?
A: The inhibition was 6%.

Q: What about the inhibition [22] of the same compound?
A: Its inhibition is 7%.

Q: And the inhibition [23]?
A: Its inhibition is 16%.

Q: What about the Activity [24] of the same compound?
A: The Activity was 0%.

Q: And the Activity [25]?
A: Its Activity is 0%.

Q: And the Activity [26]?
A: Its Activity is 0%.

Q: What about the Activity [27] of the same compound?
A: Its Activity is 35%.

Q: And the Papp [28]?
A: Its Papp is 5 ×10⁻⁶ cm/s.

Q: What about the Activity [29] of the same compound?
A: Its Activity is 7%.

Q: And the inhibition [30]?
A: The inhibition was 2%.

Q: What about the inhibition [31] of the same compound?
A: The inhibition was 0%.

Q: What about the Activity [32] of the same compound?
A: The Activity was 0%.

Q: And the Activity [33]?
A: Its Activity is 0%.

Q: What about the Activity [34] of the same compound?
A: Its Activity is 0%.

Q: And the Vd [35]?
A: Its Vd is 0.1 L/kg.

Q: What about the inhibition [36] of the same compound?
A: Its inhibition is 0%.

Q: And the Papp [37]?
A: Its Papp is 3 ×10⁻⁶ cm/s.

Q: And the Activity [38]?
A: Its Activity is 23%.

Q: What about the pIC50 [39] of the same compound?
A: The pIC50 was < 4.80.

Q: What about the pIC50 [40] of the same compound?
A: The pIC50 was < 4.80.

Q: What about the half-life [41] of the same compound?
A: The half-life was 83 min.

Q: What about the inhibition [42] of the same compound?
A: The inhibition was 32%.

Q: And the Activity [43]?
A: The Activity was 12%.

Q: What about the Papp [44] of the same compound?
A: Its Papp is 32 ×10⁻⁶ cm/s.

Q: And the pIC50 [45]?
A: Its pIC50 is < 4.80.
